Experimental data pooled from the literature.
Lines come from different studies, so protocols differ.
Target: Rho-associated protein kinase 2 (ROCK2, Homo sapiens, UniProt O75116)

Compound	read-out	action	method	concentration	measurement	result
CC(C)(C)c1nc(-c2cccc(NS(=O)(=O)c3c(F)cccc3F)c2F)c(-c2ccnc(N)n2)s1	enzyme activity	inhibitor	radiometric	1 µM	remaining activity	103%
C[C@@H](N)[C@H]1CC[C@H](C(=O)Nc2ccncc2)CC1	cell-free assay			0.5 µM	remaining signal	26.3%
Nc1nc(NC2CCCCC2)sc1C(=O)c1ccccc1	enzyme activity	inhibitor		10 µM	remaining activity	97%
CC(=O)C1=C(C)N(c2cccc(C(F)(F)F)c2)C(=O)N[C@@H]1c1ccc(C#N)nc1	cell-free assay		competition with immobilised ligand	1 µM	remaining binding	86.1%
Nc1nc(Nc2ccccc2)sc1C(=O)c1c(F)cccc1F	enzyme activity	inhibitor		10 µM	remaining activity	55%
CCCS(=O)(=O)Nc1ccc(F)c(C(=O)c2c[nH]c3ncc(-c4ccc(Cl)cc4)cc23)c1F	enzyme activity	inhibitor		1 µM	inhibition	< 10%
CNC(=O)c1cc(Oc2ccc(NC(=O)Nc3ccc(Cl)c(C(F)(F)F)c3)cc2)ccn1	enzyme activity	inhibitor		10 µM	inhibition	38%
CCOc1cc(-c2nncn2C)ccc1Nc1ncc2cc(C)nc(NCC(C)(C)C)c2n1	enzyme activity	inhibitor	FRET	1 µM	inhibition	< 15%
O=C1NC(=O)c2cc(Nc3ccc(F)cc3)c(Nc3ccc(F)cc3)cc21	cell-free assay			0.5 µM	remaining signal	92.8%
NS(=O)(=O)c1cc(NC(=O)C2(c3ccccc3Cl)CC2)ccc1Oc1cccc(Cl)c1	cell-free assay		competition with immobilised ligand	1 µM	remaining binding	100%
Cn1cncc1C1=CN(c2ncnc3[nH]cnc23)CCS1	enzyme activity	inhibitor	radiometric	2 µM	inhibition	93.3%
CS(=O)(=O)Nc1cccc(-c2csc(NC(=O)CSc3nc4nccnc4c(=O)n3CCc3ccccc3)n2)c1	enzyme activity	inhibitor		10 µM	inhibition	5%
Cn1c(=O)n(-c2ccc(C(C)(C)C#N)cc2)c2c3cc(-c4cnc5ccccc5c4)ccc3ncc21	enzyme activity	inhibitor		10 µM	remaining activity	84%
CCN(CC)CCNC(=O)c1c(C)[nH]c(/C=C2\C(=O)Nc3ccc(F)cc32)c1C	cell-free assay			0.5 µM	remaining signal	72.1%
CC(=O)N1CCC(c2ccc(C(=O)NC3=NCCN3)cc2C(F)(F)F)CC1	cell-free assay		competition with immobilised ligand	1 µM	remaining binding	73%
CCCOc1ccc(OC)c(F)c1C(=O)c1ccc(C(=O)N[C@@H]2CNC[C@H]2NC(=O)c2ccc3[nH]ncc3c2)cc1	enzyme activity	inhibitor		0.5 µM	remaining activity	6%
CN(C(=O)c1ccccc1)c1cc(N(C)c2ccc3c(c2)CCc2ccc(C(=O)NCCN4CCOCC4)cc2C3=O)ccc1F	cell-free assay		competition with immobilised ligand	1 µM	remaining binding	100%
Cc1sc(C(=O)NC2COC2)cc1-n1cc(NC(=O)Nc2c(F)cccc2Cl)cn1	enzyme activity	inhibitor		10 µM	remaining activity	93.6%

Compound	read-out	action	method	concentration	measurement	result
COc1cc(Nc2cnc(C#N)c(O[C@H](C)CN(C)C)n2)ncc1-c1cnn(C)c1	enzyme activity	inhibitor	radiometric	1 µM	remaining activity	92%
COc1cccc(CNC(=O)c2nc3scc(COCc4ccc(C(=O)O)cc4)c3c(=O)[nH]2)c1	cell-free assay		competition with immobilised ligand	1 µM	remaining binding	69.1%
CN(c1ncccc1CNc1nc(Nc2ccc3c(c2)CC(=O)N3)ncc1C(F)(F)F)S(C)(=O)=O	enzyme activity	inhibitor		1 µM	inhibition	11.3%
C[C@H](c1ccnc(Nc2nc3ccc(-c4cc(N(C)C)ncn4)cc3[nH]2)c1)N1CCN(C(=O)CC(F)(F)F)CC1	cell-free assay		competition with immobilised ligand	0.1 µM	remaining binding	100%
CN1CC(Oc2cnc(C#N)cc2-c2ccn3nc(NC(=O)C4CC4)cc3c2)C1	enzyme activity	inhibitor		1 µM	inhibition	5%
CC/C(=N\NC(=O)C(C)Nc1ccccc1)c1ccc(O)c(C)c1O (stereo not drawn)	enzyme activity	inhibitor		0.1 µM	inhibition	25.7%
CNCc1ccc(-c2cc(-c3nc(-c4ccc(S(=O)(=O)C(C)C)cc4)cnc3N)on2)cc1	enzyme activity	inhibitor		2 µM	inhibition	13%
CC(C)c1ccc(NC(=O)c2cccs2)c(-c2nc3ccccc3[nH]c2=O)c1	enzyme activity	inhibitor		1 µM	activity vs control	119%
CN([C@@H]1CCc2c(CC(=O)O)c3ccccc3n2C1)S(=O)(=O)c1ccc(F)cc1	cell-free assay		competition with immobilised ligand	1 µM	remaining binding	100%
Cn1cnc(Br)c1C1=CN(c2ncnc3[nH]cnc23)CCS1	enzyme activity	inhibitor	radiometric	50 nM	inhibition	18.6%
O=C(Nc1cnn(-c2csc(C(=O)NC3COC3)c2)c1)Nc1c(F)cccc1Cl	enzyme activity	inhibitor		5 µM	remaining activity	107%
O=S(=O)(NCCNC/C=C/c1ccc(Br)cc1)c1cccc2cnccc12	cell-free assay			0.5 µM	remaining signal	15.4%
Oc1cccc(-c2nc(N3CCOCC3)c3oc4ncccc4c3n2)c1	enzyme activity	inhibitor		10 µM	remaining activity	91%
O=C(NCc1ncc(C(F)(F)F)cc1Cl)c1ccc2c(c1)C1(CCS(=O)(=O)CC1)[C@H](C1CC1)N2S(=O)(=O)c1ccc(F)cc1	cell-free assay		competition with immobilised ligand	1 µM	remaining binding	95%
Cc1ccc(Nc2nccc(N(C)c3ccc4c(C)n(C)nc4c3)n2)cc1S(N)(=O)=O	enzyme activity	inhibitor		10 µM	inhibition	-27%
Cc1ccc(-n2nc(C(C)(C)C)cc2NC(=O)Nc2ccc(OCCN3CCOCC3)c3ccccc23)cc1	enzyme activity	inhibitor		10 µM	inhibition	-3%
COc1cc2ncnc(Nc3ccc(Oc4ccccc4)cc3C)c2cc1OC	enzyme activity	inhibitor		1 µM	inhibition	1%
C=CC(=O)Nc1cc(Nc2nccc(Nc3cc(Cl)c(F)cc3C(C)(C)O)n2)c(OC)cc1N1CC[C@@H](N(C)C)C1	enzyme activity	inhibitor		1 µM	inhibition	15%
